According to ChEMBL document CHEMBL6071149, “Synthesis and photo-induced anticancer activity of new 2-phenylethenyl-1H-benzo[e]indole dyes” (Eur J Med Chem, 2024):
Activity calls are given as the source filed them. The rule behind the calls is not given here.

Columns and labels:
ARN-8 cell [1] = assay: Induction of apoptosis in human ARN-8 cells-derived from human A375 cells assessed as decrease in Bcl-2 level upto 4 uM pretreated for 4 hrs followed by light irradiation of 10 J/cm2 at 414 nm measured after 20 hrs by Western blot analysis; type: functional, cell-based; conditions: time 24.0 hrs
Method in brief: (§1)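 Compound exposure 4 h, then 414 nm irradiation, then 20 h further incubation. Lysates made in RIPA buffer, separated by SDS-PAGE and blotted to nitrocellulose. Primary antibodies in TBS with 4 % BSA and 0.1 % Tween 20, incubated overnight. Peroxidase secondary antibody with chemiluminescent detection. GAPDH served as loading control.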

[2] = Cytotoxicity against ARN-8 cells-derived from human A375 cells pretreated for 4 hrs followed by light irradiation of 10 J/cm2 at 414 nm measured after 20 hrs by MTT assay; type: functional, cell-based; conditions: ARN-8 cell, light or radiation study
Method in brief: (§2)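 Cells grown in phenol red-free DMEM with 10 % FBS, penicillin/streptomycin, 37 °C, 5 % CO₂. Compound added 24 h after plating and incubated 4 h. Irradiated cells received 414 nm LED light at 20 mW/cm², 10 J/cm², then were incubated 20 h or 68 h more. Dark plates were run in parallel without irradiation. MTT was added for 4 h, formazan dissolved in 10 % SDS, absorbance read at 570 nm. EC50 ± SD.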

ARN-8 cell [3] = assay: Induction of ROS production in human ARN-8 cells-derived from human A375 cells upto 4 uM treated for 4 hrs under dark condition by CM-H2DCFA probe based analysis; type: functional
Method in brief: (§3)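 Cells loaded next day with 5 µM CM-H₂DCFDA for 30 min, then placed in prewarmed PBS with 5 mM glucose. Compound exposure 4 h, followed by 414 nm irradiation at 5 or 10 J/cm²; dark samples run in parallel. Fluorescence read immediately at 492/530 nm. NAC (5 mM) pretreatment for 10 min gave negative controls. RFU normalised to untreated dark control.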

G-361 [4] = assay: Induction of DNA fragmentation in human G361 cells at 0.5 uM by Comet assay; type: functional, cell-based
Method in brief: (§4)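 G361 cells exposed at 0.5 µM and irradiated at indicated 414 nm doses. Cells trypsinized and embedded in 1 % LMP agarose on slides, lysed 1 h in buffer with 1 % Triton X. Cold electrophoresis solution for 40 min, then electrophoresis at 20 V, 350 mA for 20 min. Neutralised twice for 10 min, stained with SYBR Green 15 min. Percent DNA in comet head and tail scored.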

G-361 [5] = assay: Induction of DNA fragmentation in human G361 cells at 0.5 uM pretreated with compound followed by light irradiation of 10 J/cm2 at 414 nm by Comet assay; type: functional, cell-based; method in brief: as §4
[6] = (§5) Selectivity ratio of EC50 for human ARN-8 cells-derived from human A375 cells under dark condition measured after 24 hrs by MTT assay to EC50 for human ARN-8 cells-derived from human A375 cells pretreated for 4 hrs followed by light irradiation of 10 J/cm2 at 414 nm measured after 20 hrs by MTT assay; type: functional, ARN-8 cell
Method in brief: (§6)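 Ratio of dark EC50 to EC50 after 414 nm irradiation (10 J/cm²). MTT read-out; compound exposure 4 h before irradiation. Each dark value is paired with the matching post-irradiation incubation (20 h or 68 h).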

G-361 [7] = assay: Induction of DNA damage in human G361 cells assessed as increase in H2AX phosphorylation at Ser139 at 0.5 to 1 uM pretreated for 4 hrs followed by light irradiation of upto 10 J/cm2 at 414 nm measured after 20 hrs by Western blot analysis; type: functional, cell-based; conditions: dose 0.5-1 µM, time 24.0 hrs; method in brief: as §1
[8] = Cytotoxicity against human ARN-8 cells-derived from human A375 cells under dark condition measured after 72 hrs by MTT assay; type: functional, cell-based; conditions: ARN-8 cell; method in brief: as §2
ARN-8 cell [9] = assay: Induction of cell cycle arrest in human ARN-8 cells-derived from human A375 cells assessed as cell accumulation at G2/M phase at 0.5 to 1 uM pretreated for 4 hrs followed by light irradiation of upto 10 J/cm2 at 414 nm measured after 20 hrs by flow cytometry; type: functional, cell-based; conditions: dose 0.5-1 µM, time 24.0 hrs
Method in brief: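 Compound exposure 4 h (0.5 or 1 µM), then irradiation at increasing blue-light doses, then 20 h further incubation. Cells stained with propidium iodide; DNA content measured by flow cytometry with a 488 nm laser. Cell-cycle and subG1 distributions analysed.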

G-361 [10] = assay: Cytotoxicity against human G361 cells pretreated for 4 hrs followed by light irradiation of 10 J/cm2 at 414 nm measured after 20 hrs by MTT assay; type: functional, cell-based; conditions: G-361, light or radiation study; method in brief: as §2
G-361 [11] = assay: Induction of apoptosis in human G361 cells assessed as increase in cleaved BAX level upto 4 uM pretreated for 4 hrs followed by light irradiation of 10 J/cm2 at 414 nm measured after 20 hrs by Western blot analysis; type: functional, cell-based; conditions: time 24.0 hrs; method in brief: as §1
ARN-8 cell [12] = assay: Induction of ROS production in human ARN-8 cells-derived from human A375 cells upto 4 uM pretreated for 4 hrs followed by light irradiation of 5 to 10 J/cm2 measured immediately in presence of N-acetylcysteine by CM-H2DCFA probe based analysis; type: functional; method in brief: as §3
[13] = Selectivity ratio of EC50 for human BJ cells under dark condition measured after 72 hrs by MTT assay to EC50 for human G361 cells pretreated for 4 hrs followed by light irradiation of 10 J/cm2 at 414 nm measured after 68 hrs by MTT assay; type: functional; method in brief: as §6
ARN-8 cell [14] = assay: Induction of apoptosis in human ARN-8 cells-derived from human A375 cells assessed as increase in cleaved pro-caspase-9 level upto 4 uM pretreated for 4 hrs followed by light irradiation of 10 J/cm2 at 414 nm measured after 20 hrs by Western blot analysis; type: functional, cell-based; conditions: time 24.0 hrs; method in brief: as §1
[15] = Selectivity ratio of EC50 for human G361 cells under dark condition measured after 72 hrs by MTT assay to EC50 for human G361 cells pretreated for 4 hrs followed by light irradiation of 10 J/cm2 at 414 nm measured after 68 hrs by MTT assay; type: functional; method in brief: as §6
ARN-8 cell [16] = assay: Induction of cell cycle arrest in human ARN-8 cells-derived from human A375 cells transfected with p53-responsive beta-galactosidase assessed as increase in p53 activation upto 4 uM pretreated for 4 hrs followed by light irradiation of 10 J/cm2 at 414 nm measured after 20 hrs by fluorescence based assay; type: functional; conditions: time 24.0 hrs
Method in brief: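 ARN8 cells stably carrying the p53-responsive pRGΔfoslacZ reporter. Increasing compound concentrations for 4 h, then 414 nm irradiation at 2.5, 5, 7.5 or 10 J/cm², then 20 h further incubation. Cells lysed in 0.3 % Triton X-100. After 10 min, 4-methylumbelliferyl β-D-galactopyranoside added at a final 80 µM for 1 h. Fluorescence read at […].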

G-361 [17] = assay: Induction of oxidative stress in human G361 cells assessed as increase in HO-1 level upto 4 uM under dark condition by immunoblot analysis; type: functional, cell-based
G-361 [18] = assay: Cytotoxicity against human G361 cells pretreated for 4 hrs followed by light irradiation of 10 J/cm2 at 414 nm measured after 68 hrs by MTT assay; type: functional, cell-based; conditions: G-361, light or radiation study; method in brief: as §2
ARN-8 cell [19] = assay: Induction of apoptosis in human ARN-8 cells-derived from human A375 cells assessed as increase in cleaved PARP-1 level upto 4 uM pretreated for 4 hrs followed by light irradiation of 10 J/cm2 at 414 nm measured after 20 hrs by Western blot analysis; type: functional, cell-based; conditions: time 24.0 hrs; method in brief: as §1
[20] = as §5, with “72” for “24”, “68” for “20”; type: functional, ARN-8 cell; method in brief: as §6

## COc1ccc(/C=C/C2=Nc3ccc4ccccc4c3C2(C)C)cc1[N+](=O)[O-]
ARN-8 cell [1]
  Activity: Active
[2]
  EC50: 500 nM
ARN-8 cell [3]
  Activity: inactive
G-361 [4]
  Activity: inactive
G-361 [5]
  Activity: Active
[6]
  Ratio EC50: >=15
G-361 [7]
  Activity: Active
[8]
  EC50: 7300 nM
ARN-8 cell [9]
  Activity: Active
G-361 [10]
  EC50: 600 nM
G-361 [11]
  Activity: Active
ARN-8 cell [12]
  Activity: inactive
[13]
  Ratio EC50: >40
ARN-8 cell [14]
  Activity: Active
[15]
  Ratio EC50: >28
ARN-8 cell [16]
  Activity: Active
G-361 [17]
  Activity: Active
G-361 [18]
  EC50: 200 nM
ARN-8 cell [19]
  Activity: Active
[20]
  Ratio EC50: >28
